High-throughput results as filed in PubChem BioAssay.
Scp-1 inhibitor: Scp-1 phosphatase inhibitors, primary screen, biochemical, colorimetric, uHTS; 0.88% of 340,000 active; inhibition, % at 20 µM; Recombinant Scp1, phosphopeptide, malachite green phosphate absorbance;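 active means inhibition above about 50% at 20 µM, limit read from the data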
Target sequence (Q9GZU7 76-261 limits assumed): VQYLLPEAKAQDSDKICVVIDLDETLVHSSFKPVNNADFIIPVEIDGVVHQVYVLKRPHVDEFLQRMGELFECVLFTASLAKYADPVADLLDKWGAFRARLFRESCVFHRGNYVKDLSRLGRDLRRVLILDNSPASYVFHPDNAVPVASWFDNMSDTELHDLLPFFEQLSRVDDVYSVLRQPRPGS
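Times: enzyme reaction 45 min at room temperature, colour 5 min, stabilisation 30 min. Material: SCP-1 catalytic fragment, aa 76-261. Medium: Acidic Tris acetate buffer with magnesium and detergent. Signal: colorimetric free-phosphate detection, absorbance 630 nm. Read-out basis: % inhibition of SCP-1 phosphate liberation. Reagent: Phosphorylated 17-residue peptide substrate.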
LMPTP inh: LMPTP phosphatase inhibitors, primary screen, biochemical, fluorescence intensity, uHTS. Low molecular weight phosphotyrosine protein phosphatase (Homo sapiens), P24666. recombinant LMPTP-A, OMFP fluorogenic substrate. inhibition, % at 20 µM. 0.22% of 360,000 active. AID 651560, 2012;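 active means compounds that cut the enzyme signal by at least half of the control window in the single-dose screen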
Target sequence (P24666 whole entry, looked up): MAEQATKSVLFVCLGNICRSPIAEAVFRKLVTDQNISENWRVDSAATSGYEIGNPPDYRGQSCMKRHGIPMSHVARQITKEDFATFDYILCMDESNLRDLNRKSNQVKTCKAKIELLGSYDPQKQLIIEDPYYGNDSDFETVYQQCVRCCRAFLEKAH
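Test system – LMPTP-A enzyme · Amount – LMPTP-A at 0.625 nM final in the reaction · Buffer or medium – Bis-Tris pH 6.0, DTT, detergent · Reagent – OMFP 400 µM · Doses – single 20 µM dose · Schedule – reaction 50 min, room temperature, dark · Detection – fluorescence intensity of OMFP turnover product · Evaluation – percent inhibition versus substrate-only and uninhibited controls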
STEP block: STEP phosphatase inhibitors, primary screen, biochemical, fluorescence intensity, uHTS; inhibition, % at 20 µM; recombinant STEP, OMFP fluorogenic substrate; 0.25% of 360,000 active; AID 588621, 2011; Tyrosine-protein phosphatase non-receptor type 5 (Homo sapiens), P54829;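 active means inhibition at 20 µM, scaled per plate between control wells, above about 37%, limit read from the data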
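material = STEP tyrosine phosphatase | reagent = fluorogenic phosphatase substrate OMFP at 25 µM final | doses = single compound dose of 20 µM, 1% DMSO final | schedule = 20 min reaction, room temperature, in the dark | measured by = fluorescence, 480/540 nm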
DNMT1 inh: human DNMT1 methyltransferase inhibitors, primary screen, biochemical, molecular beacon, fluorescence, HinP1I cleavage, uHTS. DNA (cytosine-5)-methyltransferase 1 (Homo sapiens), P26358. inhibition (reported as % activation of signal), % at 10 µM. 0.83% of 360,000 active. AID 588458, 2011; in the data active means inhibition above about 50%
SUMO1-SIM PPI: modulators of SUMO1 protein-protein interactions, primary screen, biochemical, uHTS. SUMO1 binding to a labelled peptide, TR-FRET, 1 h. AID 602429, 2012. Small ubiquitin-related modifier 1 (Homo sapiens), P63165. inhibition, % at 20 µM. 0.33% of 360,000 active; in the data active means inhibition above about 37%
Target sequence (P63165 whole entry, looked up): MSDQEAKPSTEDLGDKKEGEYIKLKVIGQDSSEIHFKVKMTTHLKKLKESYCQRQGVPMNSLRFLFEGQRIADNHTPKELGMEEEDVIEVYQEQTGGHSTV
Scp1 confirm: Scp-1 phosphatase inhibitors, retest, confirmation, biochemical, colorimetric, single concentration | shares compounds with Scp-1 inhibitor | recombinant SCP-1 catalytic domain, phosphate release, malachite green absorbance | inhibition, % at 20 µM | 61% of 2,500 active | AID 540281, 2011
Scp-1 MG ctr: colorimetric readout interference by compounds, confirmation, artefact control for Scp-1 inhibitor project, biochemical, single concentration. shares compounds with Scp-1 inhibitor. 2,500 tested, under 10 active. Colorimetric interference counterscreen, malachite green absorbance 630 nm. AID 540313, 2011. apparent inhibition (interference), % at 20 µM;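 further: compounds added after enzyme reaction finished so only phosphate colour detection is probed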
Scp1 DSF: Scp-1 binding by thermal shift, confirmation, orthogonal assay for Scp-1 inhibitor project, biophysical, differential scanning fluorimetry; shares compounds with Scp-1 inhibitor; Recombinant SCP1, Sypro Orange thermal shift Tm; thermal shift relative to vanadate control, % at 40 µM; 25% of 1,500 active; AID 540329, 2011;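 active means substances whose mean melting-temperature shift, as a percentage of the reference inhibitor's shift, reaches about 5.3%, limit read from the data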
Each line names hits and unclear results; the compound was inactive in the other large screens (follow-up assays come after a bar, where shown). Sampled rows, rich in hits. Any-hit rate of the full collection: about 1.7%.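 How the source made its calls, unless noted: active means inhibition of at least 30% at 20 µM; inactive means the rest.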

COc1ccc(C(=O)N/N=C/c2cc(Br)ccc2O)cc1OC	none
Cc1ccc(NC(=O)CSc2nc(N)cc(=O)[nH]2)cc1S(=O)(=O)N1CCOCC1	none
O=C(N/N=C/c1sc(=O)n(Cc2ccc(Br)cc2)c1Cl)c1ccco1	Scp-1 inhibitor 103, LMPTP inh 69, STEP block 96, SUMO1-SIM PPI 45 | Scp1 confirm 84 | Scp-1 MG ctr inactive | Scp1 DSF 5.3
Cn1c(NC(=O)COc2ccccc2)cc(=O)n(C)c1=O	none | Scp1 confirm inactive | Scp-1 MG ctr inactive
Nc1cc([N+](=O)[O-])ccc1N1C(=O)CCCC1=O	Scp-1 inhibitor 64 | Scp1 confirm 49 | Scp-1 MG ctr inactive | Scp1 DSF inactive
N#Cc1ccc(C(=O)N2CCCC(c3cc(C(=O)NCc4cccnc4)no3)C2)cc1 (centres undefined)	none (no result: Scp-1 inhibitor)
CC(=O)Nc1ccc(S(=O)(=O)NC(C)(C#N)C2CC2)cc1 (centres undefined)	none
CCN(c1ccccc1)S(=O)(=O)c1ccc(C(=O)Nc2ncccc2O)cc1	none
CC1=C(C(=O)N(C(C)C)C(C)C)CC(CC(=O)NC2CCCC2)C(=O)N1Cc1ccc(C(C)(C)C)cc1 (centres undefined)	none (no result: Scp-1 inhibitor)
O=C(Nc1ccc(S(=O)(=O)Nc2nccs2)cc1)c1nn(-c2ccccc2)ccc1=O	Scp-1 inhibitor 75 | Scp1 confirm 71 | Scp-1 MG ctr inactive | Scp1 DSF 6.8
Cc1cccc(C(=O)Oc2ccc(/C=N/NC(=O)Cc3ccc([N+](=O)[O-])cc3)cc2)c1	Scp-1 inhibitor 52 | Scp1 confirm 36 | Scp-1 MG ctr inactive | Scp1 DSF inactive
COc1ccc(C)cc1NC(=O)COC(=O)Cc1c[nH]c2ccccc12	none (no result: Scp-1 inhibitor)
O=C(N/N=C/c1cccc(OC2CSC2)c1)c1ccccc1O	Scp-1 inhibitor 96 | Scp1 confirm 59 | Scp-1 MG ctr inactive | Scp1 DSF inactive
Cc1cc(Br)ccc1NC(=O)CSc1nnc(CN2CCOCC2)n1C	none
C[C@H](CO)N1C[C@H](C)[C@@H](CN(C)Cc2ccc(Cl)c(Cl)c2)Oc2c(NS(=O)(=O)c3cn(C)cn3)cccc2C1=O	Scp-1 inhibitor 59 | Scp1 confirm inactive | Scp-1 MG ctr inactive
CCN1CCN(C(=O)C(C)Oc2ccc(S(=O)(=O)N3CCCC3)cc2C(N)=O)CC1 (centres undefined)	none
CCOC(=O)[C@]12CCC=C1N(Cc1ccc3c(c1)OCO3)C(=O)[C@H](CC(=O)NCC1CCCCC1)C2	none (no result: Scp-1 inhibitor, STEP block, DNMT1 inh)
CCCCNC(=O)c1onc(CSc2ccc(F)c(F)c2)c1C(=O)NCCCC	none
COCCCNC(=S)NC1CC2CCC(C1)N2Cc1ccccc1 (centres undefined)	none
Cn1nc(-c2ccc(C(=O)Nc3ccc(F)cc3)cc2)c2ccccc2c1=O	Scp-1 inhibitor 59.6 | Scp1 confirm 41.5 | Scp-1 MG ctr inactive | Scp1 DSF inactive
O=C(O)c1ccc(OCC(F)(F)F)nc1	none
Cc1cc(=O)oc2cc(OCC(=O)N3c4ccccc4NC(=O)C3(C)C)ccc12	Scp-1 inhibitor 62 | Scp1 confirm 42 | Scp-1 MG ctr inactive | Scp1 DSF inactive
C/C(=N\NC(=O)c1ccccc1O)c1ccc(NC(=O)c2ccccc2)cc1	Scp-1 inhibitor 67.5 | Scp1 confirm 69.2 | Scp-1 MG ctr inactive | Scp1 DSF inactive
